Experimental data gathered from unrelated publications.
Lines come from different studies, so protocols differ.
EGFR: Epidermal growth factor receptor (EGFR, Homo sapiens, UniProt P00533)
EGFR L858R: Epidermal growth factor receptor (EGFR, Homo sapiens, UniProt P00533, L858R)
EGFR G719C: Epidermal growth factor receptor (EGFR, Homo sapiens, UniProt P00533, G719C)
EGFR G719S: Epidermal growth factor receptor (EGFR, Homo sapiens, UniProt P00533, G719S)

| Structure (SMILES) | target | effect on | mode | method | concentration | endpoint | result |
| --- | --- | --- | --- | --- | --- | --- | --- |
| C#Cc1cnc(Nc2ccc(CO)cc2)nc1Nc1ccccc1C(=O)NC | EGFR | enzyme activity | inhibitor | radiometric | 1 µM | remaining activity | 10.1% |
| N#Cc1ccc(NC(=O)Nc2ccccc2)cc1 | EGFR L858R | cell-free assay | – | competition with immobilised ligand | 25 µM | remaining binding | 75% |
| CN1CCN(C(=O)c2ccc(NC(=O)Nc3ccc(N(C)c4ccnc(Nc5ccc(CS(C)(=O)=O)cc5)n4)cc3)cc2)CC1 | EGFR G719C | binding | – | – | 1 µM | remaining binding | 95% |
| C=CC(=O)N1CCC([C@@H]2CCNc3c(C(N)=O)c(-c4ccc(Oc5ccccc5)cc4)nn32)CC1 | Epidermal growth factor receptor (EGFR, Homo sapiens, UniProt P00533, del746-750) | cell-free assay | – | – | 1 µM | inhibition | 21% |
| C#Cc1cnc(Nc2ccnc(CO)c2)nc1Nc1ccccc1S(C)(=O)=NC#N (centres unmarked) | EGFR L858R | cell-free assay | – | – | 1 µM | remaining signal | 63% |
| Cc1ccc(NC(=O)c2ccnc(C(F)(F)F)c2)cc1-c1cc(OCCO)nc(N2CCOCC2)c1 | EGFR G719S | binding | – | – | 1 µM | remaining binding | 100% |
| CC#CC(=O)N1CCC[C@H]1c1nc(-c2ccc(C(=O)Nc3ccccn3)cc2)c2c(N)nccn12 | Epidermal growth factor receptor (EGFR, Homo sapiens, UniProt P00533, L858R/T790M) | enzyme activity | inhibitor | – | 1 µM | inhibition | 2% |
| COc1ccc2oc(-c3ccc4nc(N)oc4c3)c/c(=N\c3ccccc3NC(=O)CCN)c2c1 | Epidermal growth factor receptor (EGFR, Homo sapiens, UniProt P00533, T790M) | cell-free assay | – | – | 1 µM | remaining signal | 99% |
| CNC(=O)c1ccccc1Nc1nc(Nc2ccc(CO)cc2)ncc1Cl | EGFR | enzyme activity | inhibitor | radiometric | 1 µM | remaining activity | 7.68% |
| C1=C/COCc2cc(ccc2OCCN2CCCC2)Nc2nccc(n2)-c2cccc(c2)COC/1 | EGFR L858R | binding | – | – | 0.1 µM | remaining binding | 71% |
| C[C@H]1CC[C@H](n2c3cnccc3c3cnc(Nc4ccc5c(n4)CCN(C(=O)CO)C5)nc32)CC1 | Epidermal growth factor receptor (EGFR, Homo sapiens, UniProt P00533, L861Q) | cell-free assay | – | – | 1 µM | remaining signal | 82% |
| CO[C@@H]1[C@H](N(C)C(=O)c2ccccc2)C[C@H]2O[C@]1(C)n1c3ccccc3c3c4c(c5c6ccccc6n2c5c31)C(=O)NC4 | EGFR G719C | enzyme activity | inhibitor | – | 1 µM | inhibition | 17% |
| CCCCC(=O)Nc1ccc(-c2ccc3ncn(CCC)c(=O)c3c2)cn1 | EGFR G719S | binding | – | competition with immobilised ligand | 0.5 µM | remaining binding | 100% |
| COc1ccc2[nH]c3c4[nH]c5ccc(OC)cc5c4c4c(c3c2c1)C(=O)NC4=O | EGFR L858R | binding | – | – | 1 µM | remaining binding | 50% |
